Tests used:
[1] = molecular target: SSTR3 somatostatin receptor (Homo sapiens, UniProt P32745); assay: PRESTO-TANGO / TANGO β-arrestin recruitment assay, SSTR3; type: cell-based
MRGPRX2 [2] = molecular target: T1, MRGPRX2 (Homo sapiens, UniProt Q96LB1); assay: TANGO β-arrestin recruitment assay, MRGPRX2; type: cell-based; conditions: NCC-1 screen, confirmed in concentration-response studies
T1 sequence (Q96LB1 1-330): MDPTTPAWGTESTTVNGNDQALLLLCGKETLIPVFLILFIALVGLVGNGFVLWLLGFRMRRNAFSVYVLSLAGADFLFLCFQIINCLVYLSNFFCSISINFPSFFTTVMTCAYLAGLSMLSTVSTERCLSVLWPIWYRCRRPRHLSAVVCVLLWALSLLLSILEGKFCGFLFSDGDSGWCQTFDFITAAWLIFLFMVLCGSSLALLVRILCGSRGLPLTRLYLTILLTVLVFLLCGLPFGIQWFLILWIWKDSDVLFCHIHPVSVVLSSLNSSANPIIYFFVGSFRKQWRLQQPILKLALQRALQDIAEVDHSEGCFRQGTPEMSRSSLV

DRD4 dopamine receptor = molecular target: T2, DRD4 dopamine receptor (Homo sapiens, UniProt P21917); assay: TANGO β-arrestin recruitment assay, DRD4; type: cell-based; conditions: PRESTO-TANGO screen and concentration-response (Fig. 4b)
T2 sequence (P21917 1-419): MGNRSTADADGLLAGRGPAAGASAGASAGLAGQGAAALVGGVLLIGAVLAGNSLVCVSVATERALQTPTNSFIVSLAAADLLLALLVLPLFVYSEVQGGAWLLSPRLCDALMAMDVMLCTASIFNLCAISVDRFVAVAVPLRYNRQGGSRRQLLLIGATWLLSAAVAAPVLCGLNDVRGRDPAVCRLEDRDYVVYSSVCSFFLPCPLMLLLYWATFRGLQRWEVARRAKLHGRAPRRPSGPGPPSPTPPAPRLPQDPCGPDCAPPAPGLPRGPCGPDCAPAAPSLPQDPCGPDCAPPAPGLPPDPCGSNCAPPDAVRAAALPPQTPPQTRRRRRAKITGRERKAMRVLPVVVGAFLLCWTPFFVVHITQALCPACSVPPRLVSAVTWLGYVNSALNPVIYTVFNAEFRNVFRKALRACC

[3] = system: 133 non-orphan, non-olfactory GPCR targets; assay: PRESTO-TANGO parallel GPCR-ome screening β-arrestin recruitment assay; type: cell-based, human; conditions: of 133 non-orphan
DRD5 dopamine receptor = DRD5 dopamine receptor (Homo sapiens, UniProt P21918); assay: TANGO β-arrestin recruitment assay, DRD5; type: cell-based; conditions: PRESTO-TANGO screen and concentration-response (Fig. 4c)
Chain of DRD5 dopamine receptor (P21918 whole entry): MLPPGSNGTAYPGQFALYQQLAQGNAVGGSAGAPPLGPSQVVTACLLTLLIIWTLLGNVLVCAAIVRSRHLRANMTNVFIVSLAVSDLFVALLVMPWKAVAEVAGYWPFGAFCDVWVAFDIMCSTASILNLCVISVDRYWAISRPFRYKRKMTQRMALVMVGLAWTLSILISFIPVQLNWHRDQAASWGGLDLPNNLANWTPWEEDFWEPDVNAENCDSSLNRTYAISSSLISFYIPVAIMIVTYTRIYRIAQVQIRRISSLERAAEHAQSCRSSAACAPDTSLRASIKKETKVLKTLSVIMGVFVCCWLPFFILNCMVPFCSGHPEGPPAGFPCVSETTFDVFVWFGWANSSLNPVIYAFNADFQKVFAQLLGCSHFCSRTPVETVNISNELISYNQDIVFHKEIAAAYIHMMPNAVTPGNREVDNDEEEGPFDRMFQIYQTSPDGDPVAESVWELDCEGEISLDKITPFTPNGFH

MRGPRX4 [4] = molecular target: T3, MRGPRX4 (Homo sapiens, UniProt Q96LA9); assay: cAMP; type: cell-based; conditions: Gi assay, MRGPRX4-expressing cells
T3 sequence (Q96LA9 whole entry): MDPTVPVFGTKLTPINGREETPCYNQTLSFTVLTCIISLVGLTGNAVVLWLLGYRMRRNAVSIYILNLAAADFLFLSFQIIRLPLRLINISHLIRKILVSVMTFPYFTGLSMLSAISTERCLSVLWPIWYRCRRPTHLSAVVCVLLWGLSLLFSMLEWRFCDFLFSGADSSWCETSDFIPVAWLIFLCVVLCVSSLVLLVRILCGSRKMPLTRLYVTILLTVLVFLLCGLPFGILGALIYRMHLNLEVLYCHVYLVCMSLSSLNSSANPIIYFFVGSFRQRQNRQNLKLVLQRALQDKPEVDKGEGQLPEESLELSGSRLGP

MRGPRX4 [5] = molecular target: T3, MRGPRX4; assay: calcium mobilization assay, stable MRGPRX4 cell line; type: cell-based; conditions: MRGPRX4-expressing stable cells
Procedure, shortened: (§1)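 Tetracycline-inducible Flp-In T-Rex HEK-T lines carried FLAG-tagged receptor in pcDNA5/FRT/TO and were kept with 15 μg/ml blasticidin and 100 μg/ml hygromycin B. Expression was induced with 1ug/ml tetracycline for 24 h. The calcium assay used 15,000 cells/well and FLIPR Calcium 4 dye (45 min 37°C, 15 min RT), with 16-point 3-fold dilutions at final 10 μM–0.003 nM. Fluorescence was read for 10 s baseline plus 120 s.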

[6] = system: 91 orphan and poorly annotated GPCRs; assay: TANGO screen of the NCC-1 library; type: cell-based, human
MRGPRX1 [7] = molecular target: T4, MRGPRX1 (Homo sapiens, UniProt Q96LB2); assay: cAMP; type: cell-based; conditions: Gs assay, HEK293T cells
T4 sequence (Q96LB2 whole entry): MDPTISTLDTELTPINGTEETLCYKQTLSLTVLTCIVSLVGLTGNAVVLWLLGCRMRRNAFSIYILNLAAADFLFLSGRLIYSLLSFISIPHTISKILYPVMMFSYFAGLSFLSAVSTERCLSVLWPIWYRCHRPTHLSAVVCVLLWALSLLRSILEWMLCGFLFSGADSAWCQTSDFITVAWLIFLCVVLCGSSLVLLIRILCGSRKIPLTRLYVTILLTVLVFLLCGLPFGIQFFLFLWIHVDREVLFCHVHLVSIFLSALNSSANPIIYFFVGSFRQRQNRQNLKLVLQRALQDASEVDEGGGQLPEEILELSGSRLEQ

MRGPRX3 = MRGPRX3 (Homo sapiens, UniProt Q96LB0); assay: cAMP; type: cell-based; conditions: Gs assay, HEK293T cells
Chain of MRGPRX3 (Q96LB0 whole entry): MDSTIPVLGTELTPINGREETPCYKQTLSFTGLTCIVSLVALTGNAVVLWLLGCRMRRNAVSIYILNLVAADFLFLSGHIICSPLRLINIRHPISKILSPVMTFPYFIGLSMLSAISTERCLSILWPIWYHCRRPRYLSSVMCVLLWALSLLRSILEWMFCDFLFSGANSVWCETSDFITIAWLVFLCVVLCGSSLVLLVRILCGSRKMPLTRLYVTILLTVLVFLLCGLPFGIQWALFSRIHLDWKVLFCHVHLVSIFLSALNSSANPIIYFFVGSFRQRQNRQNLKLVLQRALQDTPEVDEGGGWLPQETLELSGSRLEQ

MRGPRX4 orphan GPCR = MRGPRX4 orphan GPCR (Homo sapiens, UniProt Q96LA9); assay: TANGO β-arrestin recruitment assay, MRGPRX4; type: cell-based; conditions: initial NCC-1 screen
Chain of MRGPRX4 orphan GPCR (Q96LA9 whole entry): as the sequence (Q96LA9 whole entry) above

MRGPRX4 [8] = molecular target: T3, MRGPRX4; assay: cAMP; type: cell-based; conditions: Gs assay, HEK293T cells
MRGPRX2 [9] = molecular target: T1, MRGPRX2; assay: cAMP; type: cell-based; conditions: Gs assay, HEK293T cells
MRGPRX2 [10] = molecular target: T1, MRGPRX2; assay: calcium mobilization assay, stable MRGPRX2 cell line; type: cell-based; conditions: MRGPRX2-expressing stable cells
Procedure, shortened: as §1

MRGPRX2 [11] = molecular target: T1, MRGPRX2; assay: PI hydrolysis assay, MRGPRX2; type: cell-based
Procedure, shortened: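 HEK-293T cells were transiently transfected with 10 μg receptor DNA per 15 cm dish and seeded the next day on poly-L-lysine in 1% dialyzed FBS. They were labelled 16 h with 1 μCi/well ³H-inositol in inositol-free DMEM. Concentration series were applied in quadruplicate in HBSS/24 mM NaHCO₃/11 mM glucose/15 mM LiCl, pH 7.4, for 1 h at 37°C. Cells were lysed with 50 mM formic acid, and extracts were counted by SPA beads.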

[12] = molecular target: NTSR2 neurotensin receptor (Homo sapiens, UniProt O95665); assay: TANGO β-arrestin recruitment assay, NTSR2; type: cell-based; conditions: for agonist activity at NTSR2 neurotensin receptors: TANGO, agonist mode
Chain of NTSR2 neurotensin receptor (O95665 whole entry): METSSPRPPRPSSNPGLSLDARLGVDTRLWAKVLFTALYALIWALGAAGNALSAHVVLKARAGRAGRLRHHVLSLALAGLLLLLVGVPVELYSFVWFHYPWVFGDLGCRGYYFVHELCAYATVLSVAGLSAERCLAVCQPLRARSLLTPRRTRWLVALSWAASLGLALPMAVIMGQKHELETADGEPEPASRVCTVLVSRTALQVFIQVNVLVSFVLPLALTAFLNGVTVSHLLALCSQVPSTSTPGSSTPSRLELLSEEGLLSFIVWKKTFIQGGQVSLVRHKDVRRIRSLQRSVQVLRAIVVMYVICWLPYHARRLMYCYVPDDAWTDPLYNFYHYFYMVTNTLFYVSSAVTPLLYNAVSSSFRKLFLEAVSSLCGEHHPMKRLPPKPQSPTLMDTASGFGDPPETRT

HTR1A serotonin receptor = molecular target: T5, HTR1A serotonin receptor (Homo sapiens, UniProt P08908); assay: TANGO assay in antagonist mode, HTR1A; type: cell-based; conditions: 1 μM clozapine
T5 sequence (P08908 1-422): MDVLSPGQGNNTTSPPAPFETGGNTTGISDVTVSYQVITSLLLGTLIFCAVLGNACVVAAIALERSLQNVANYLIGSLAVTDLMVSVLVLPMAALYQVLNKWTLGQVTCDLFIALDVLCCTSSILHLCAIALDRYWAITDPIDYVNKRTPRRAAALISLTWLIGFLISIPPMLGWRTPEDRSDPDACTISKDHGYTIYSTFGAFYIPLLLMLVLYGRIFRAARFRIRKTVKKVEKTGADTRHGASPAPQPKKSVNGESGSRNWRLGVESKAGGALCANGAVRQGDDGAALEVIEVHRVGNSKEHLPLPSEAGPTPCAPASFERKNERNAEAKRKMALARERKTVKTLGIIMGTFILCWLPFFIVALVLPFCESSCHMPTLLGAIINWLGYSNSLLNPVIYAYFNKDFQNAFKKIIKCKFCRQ

HTR1D serotonin receptor = HTR1D serotonin receptor (Homo sapiens, UniProt P28221); assay: TANGO assay in antagonist mode, HTR1D; type: cell-based; conditions: 1 μM clozapine
Chain of HTR1D serotonin receptor (P28221 whole entry): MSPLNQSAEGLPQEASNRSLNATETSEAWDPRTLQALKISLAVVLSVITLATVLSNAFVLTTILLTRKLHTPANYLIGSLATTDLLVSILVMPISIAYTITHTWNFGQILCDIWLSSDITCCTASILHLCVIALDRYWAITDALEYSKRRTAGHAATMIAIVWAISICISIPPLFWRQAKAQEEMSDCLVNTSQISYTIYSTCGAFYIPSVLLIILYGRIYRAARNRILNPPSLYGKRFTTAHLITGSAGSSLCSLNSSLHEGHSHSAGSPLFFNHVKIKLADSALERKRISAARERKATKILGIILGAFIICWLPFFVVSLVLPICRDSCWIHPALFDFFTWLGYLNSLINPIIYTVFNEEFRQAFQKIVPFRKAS

MRGPRX1 [13] = molecular target: T4, MRGPRX1; assay: calcium mobilization assay, stable MRGPRX1 cell line; type: cell-based; conditions: MRGPRX1-expressing stable cells
Procedure, shortened: as §1

[14] = molecular target: MLNR motilin receptor TANGO construct; assay: TANGO
Chain of MLNR motilin receptor TANGO construct (O43193 whole entry): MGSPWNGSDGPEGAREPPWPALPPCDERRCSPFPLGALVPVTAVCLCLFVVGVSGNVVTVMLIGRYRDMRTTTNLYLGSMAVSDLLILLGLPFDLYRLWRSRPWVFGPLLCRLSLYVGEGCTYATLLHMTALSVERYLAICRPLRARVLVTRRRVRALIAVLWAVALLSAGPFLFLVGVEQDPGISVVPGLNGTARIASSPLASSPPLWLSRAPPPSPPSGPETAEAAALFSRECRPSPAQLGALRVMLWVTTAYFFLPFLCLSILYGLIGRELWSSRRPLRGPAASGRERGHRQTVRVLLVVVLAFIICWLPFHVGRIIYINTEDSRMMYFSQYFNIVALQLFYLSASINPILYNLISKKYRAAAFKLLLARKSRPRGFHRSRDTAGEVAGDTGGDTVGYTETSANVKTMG

[15] = molecular target: T6, CX3CR1 chemokine receptor (Homo sapiens, UniProt P49238); assay: TANGO β-arrestin recruitment assay, CX3CR1; type: cell-based; conditions: n = 4
T6 sequence (P49238 1-355): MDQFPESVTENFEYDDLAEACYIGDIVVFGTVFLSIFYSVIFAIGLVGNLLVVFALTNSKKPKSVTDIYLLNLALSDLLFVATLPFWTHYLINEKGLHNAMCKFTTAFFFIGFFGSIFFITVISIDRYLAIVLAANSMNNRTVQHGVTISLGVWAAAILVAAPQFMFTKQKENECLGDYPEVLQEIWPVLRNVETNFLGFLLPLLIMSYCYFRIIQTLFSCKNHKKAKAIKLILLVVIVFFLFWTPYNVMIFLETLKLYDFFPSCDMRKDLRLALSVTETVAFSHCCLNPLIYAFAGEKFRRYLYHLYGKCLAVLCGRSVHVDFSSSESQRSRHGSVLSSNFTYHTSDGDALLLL

Chain of SSTR3 somatostatin receptor (P32745 whole entry): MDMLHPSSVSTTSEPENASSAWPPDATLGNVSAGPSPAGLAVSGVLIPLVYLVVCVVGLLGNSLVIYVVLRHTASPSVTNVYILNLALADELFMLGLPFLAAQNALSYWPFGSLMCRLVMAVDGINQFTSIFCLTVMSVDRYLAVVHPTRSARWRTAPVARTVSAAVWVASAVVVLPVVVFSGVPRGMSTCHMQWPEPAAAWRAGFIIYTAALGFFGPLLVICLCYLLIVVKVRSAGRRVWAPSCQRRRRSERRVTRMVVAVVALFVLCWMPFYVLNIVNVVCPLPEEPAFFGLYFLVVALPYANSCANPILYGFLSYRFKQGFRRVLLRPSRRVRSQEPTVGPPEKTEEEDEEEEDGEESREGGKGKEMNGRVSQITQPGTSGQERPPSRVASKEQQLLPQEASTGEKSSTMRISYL

## CNCCC(Oc1ccc(C(F)(F)F)cc1)c1ccccc1 (centres unmarked) [Fluoxetine, fluoxetine]
[1]; follow-up assays (data not shown)
  agonist activity at SSTR3 in follow-up assays: not confirmed
[1]; initial PRESTO-TANGO screen
  agonist activity at the SSTR3 somatostatin receptor: modest agonist activity

## CC(C)[C@@H](CN1CC[C@@](C)(c2cccc(O)c2)[C@@H](C)C1)NC(=O)[C@H]1Cc2ccc(O)cc2CN1 [JDTic]
MRGPRX2 [2]
  activity in the TANGO assay at MRGPRX2: significant activity

## CCN(CC)C(=O)[C@@H]1C=C2c3cccc4[nH]cc(c34)C[C@H]2N(C)C1 [LSD, lysergic acid diethylamide]
DRD4 dopamine receptor
  activity at the D4 dopamine receptor: displayed activity
[3]
  number of tested targets with activity: 15
DRD5 dopamine receptor
  activity at the D5 dopamine receptor: displayed activity

## CC(C)[C@H]1CC[C@H](C(=O)N[C@H](Cc2ccccc2)C(=O)O)CC1 [Nateglinide, nateglinide]
MRGPRX4 [4]
  inhibition of the cAMP response to isoproterenol: inability
MRGPRX4 [5]
  calcium mobilization response: concentration-dependent responses
[6]; NCC-1 screen
  selectivity among the 91 targets tested: apparently selective
MRGPRX1 [7]
  activity when cAMP was measured at MRGPRX1: inactive
MRGPRX3
  activity when cAMP was measured at MRGPRX3: inactive
MRGPRX4 orphan GPCR
  increase in luminescence over basal levels: 45 fold
MRGPRX4 [8]
  activity when cAMP was measured at MRGPRX4: exceedingly modest activity at high concentrations
MRGPRX2 [9]
  activity when cAMP was measured at MRGPRX2: inactive

## COC(=O)[C@@H]1C[C@H](OC(=O)CSC#N)C(=O)[C@H]2[C@@]1(C)CC[C@H]1C(=O)O[C@H](c3ccoc3)C[C@]21C [RB64]
MRGPRX2 [2]
  activity in the TANGO assay at MRGPRX2: significant activity

## CN1CC[C@]2(c3cccc(O)c3)Cc3nc4ccccc4cc3C[C@H]2C1 [SB 205,607]
MRGPRX2 [10]
  calcium mobilization response: concentration-dependent responses
MRGPRX2 [2]
  activity in the TANGO assay at MRGPRX2: most active compounds
MRGPRX2 [11]
  concentration-dependent activity at MRGPRX2 by PI hydrolysis: confirmed

## COc1cccc(OC)c1-c1cc(C(=O)NC2(C(=O)O)C3CC4CC(C3)CC2C4)nn1-c1ccnc2cc(Cl)ccc12 (centres unmarked) [SR48692]
[12]
  agonist activity at NTSR2 neurotensin receptors: agonists

## CC(C)C[C@H](NC(=O)[C@@H](O)[C@H](N)Cc1ccccc1)C(=O)O [bestatin]
[6]; of 91 targets tested
  number of targets with > 2-fold increase in luminescence: 59
  percent of targets with > 2-fold increase in luminescence: 65%

## CN1CCN(C2=Nc3cc(Cl)ccc3Nc3ccccc32)CC1 [clozapine]
HTR1A serotonin receptor
  effect of pre-exposure on responses to the agonist LSD: little or no effect
HTR1D serotonin receptor
  effect of pre-exposure on responses to the agonist LSD: little or no effect

## CN1CCC(=C2c3ccccc3C=Cc3ccccc32)CC1 [cyproheptadine]
MRGPRX2 [2]
  activity in the TANGO assay at MRGPRX2: showed activity

## COc1ccc2c(c1)[C@]13CCCC[C@@H]1[C@H](C2)N(C)CC3 [dextromethorphan]
MRGPRX2 [2]
  activity in the TANGO assay at MRGPRX2: showed activity
MRGPRX2 [11]
  concentration-dependent activity at MRGPRX2 by PI hydrolysis: confirmed

## COC(=O)C[C@](O)(CCCC(C)(C)O)C(=O)O[C@@H]1C(OC)=C[C@]23CCCN2CCc2cc4c(cc2[C@H]13)OCO4 [homoharringtonine]
[6]; of 91 targets tested
  number of targets with greater than 2-fold reduction in luminescence: 58
  percent of targets with greater than 2-fold reduction in luminescence: 64%

## CN1CCC(=C2c3ccccc3CC(=O)c3sccc32)CC1 [ketotifen]
MRGPRX2 [2]
  activity in the TANGO assay at MRGPRX2: showed activity

## C[C@@H]1CN([C@H]2CC[C@](C#N)(c3ccc(F)cc3)CC2)CC[C@]1(C(=O)O)c1ccccc1 [levocabastine]
[12]; NTSR2-transfected cells, pre-incubation before agonist
  antagonism of SR48692- or SR142948-induced arrestin recruitment responses: antagonists

## CN1CC[C@]23CCCC[C@H]2[C@H]1Cc1ccc(O)cc13 [levorphan]
MRGPRX2 [2]
  activity in the TANGO assay at MRGPRX2: showed activity

## CN1CCC(=C2c3ccccc3CCc3sccc32)CC1 [pizotyline]
MRGPRX2 [2]
  activity in the TANGO assay at MRGPRX2: showed activity

## Oc1ccc(/C=C/c2cc(O)cc(O)c2)cc1 [resveratrol]
[6]; of 91 targets tested
  number of targets with greater than 2-fold reduction in luminescence: 70
  percent of targets with greater than 2-fold reduction in luminescence: 77%

## BAM8-22
MRGPRX1 [13]
  calcium mobilization response: concentration-dependent responses

## SR142948
[12]
  agonist activity at NTSR2 neurotensin receptors: agonists

## β-arrestin2-TEV fusion (from UniProt P32121 1-409) (natural protein)
[14]
  fold response above baseline: 184 fold

B1: CX3CL1: ligand of the CX3CR1 chemokine receptor (protein)
chain: QHHGVTKCNITCSKMTSKIPVALLIHYQQNQASCGKRAIILETRQHRLFCADPKEQWVKDAMQHLDRQAAALTRNGGTFEKQIGEVKPRTTPAAGGMDESVVLEPEATGESSSLEPTPSSQEAQRALGTSPELPTGVTGSSGTRLPPTPKAQDGGPVGTELFRVPPVSTAATWQSSAPHQPGPSLWAEAKTSEAPSTQDPSTQASTASSPAPEENAPSEGQRVWGQGQSPRPENSLEREEMGPVPAHTDAFQDWGPGSMAHVSVVPVSSEGTPSREPVASGSWTPKAEEPIHATMDPQRLGVLITPVPDAQAATRRQAVGLLAFLGLLFCLGVAMFTYQSLQGCPRKMAGEMAEGLRYIPRSCGSNSYVLVPV
[15]
  EC50: 0.34 nM
